Screening results from PubChem BioAssay.
HCV NS3 hel inh = blocks Hepatitis C virus NS3 helicase unwinding. NS3 helicase DNA unwinding, Cy5 molecular beacon fluorescence. inhibition, % at 10.9 µM. 0.56% of 290,000 active. AID 1800;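 active = inhibition above the mean of all tested compounds plus 3 SD, set per campaign, cut at about 35% in these data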;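 also: 0% = DMSO wells and 100% = thioflavine S control wells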
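Test system: hepatitis C virus NS3 helicase domain fragment enzyme. Also added: annealed dual-labelled DNA beacon duplex, ATP-started. Timing: 60 min unwinding reaction at 25 °C after ATP addition. Technique: Cy5 fluorescence. Measure: % inhibition of unwinding.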
TAAR1 ag = human TAAR1 agonism; Q96RJ0; CHO RD-HGA16 TAAR1, Fluo-8 calcium fluorescence; vehicle wells 0%, saturating PEA agonist 100%; activation, % at 3 µM; 0.99% of 360,000 active;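 active = activation above the mean activation of all test compounds in the run plus 3 SD, cut at about 38% in these data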
Target sequence (Q96RJ0 whole entry, looked up): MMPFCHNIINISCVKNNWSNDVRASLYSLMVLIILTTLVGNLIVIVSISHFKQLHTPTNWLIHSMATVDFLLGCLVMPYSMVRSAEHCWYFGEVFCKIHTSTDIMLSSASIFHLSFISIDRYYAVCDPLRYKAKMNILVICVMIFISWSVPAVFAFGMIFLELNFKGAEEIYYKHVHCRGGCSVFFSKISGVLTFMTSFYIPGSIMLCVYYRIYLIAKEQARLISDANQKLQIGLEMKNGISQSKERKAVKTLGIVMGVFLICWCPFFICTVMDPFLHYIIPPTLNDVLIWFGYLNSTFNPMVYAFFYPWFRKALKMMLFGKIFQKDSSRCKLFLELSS
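Signal – calcium-sensitive Fluo-8 signal, excitation 470-495, emission 515-575 nm · System – RD-HGA16 (CHO) cells co-expressing Gα16 and hTAAR1 · Incubation – 17-24 h seeding, 75 min 37 °C dye, 30 min RT · Compound dosing – 3 µM single concentration · Repeats – no replicates (n 1)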
TAAR1 antag = antagonists of human TAAR1 | AID 624466 | inhibition, % at 3 µM | 1.5% of 360,000 active | CHO RD-HGA16 TAAR1, Fluo-8 calcium fluorescence, antagonist | Q96RJ0;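 active = inhibition above a per-plate cutoff, the mean inhibition of test compounds on that plate plus 3 SD, cut at about 49% in these data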;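 also: 0% = DMSO plus EC80 beta-PEA response and 100% = DMSO alone without agonist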
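Assay system: CHO-derived RD-HGA16 cells stably expressing human TAAR1 plus Gα16. Timing: 140 s kinetic read after compound, 140 s after agonist. Technique: kinetic Fluo-8 calcium fluorescence measurement. Measure: % inhibition of agonist calcium response.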
core dimer inh = HCV core protein dimerization inhibition | inhibition, % at 5 µM | AID 1899 | TR-FRET GST/Flag-core106 dimerization, 1536-well | 0.33% of 300,000 active;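 active = inhibition above the mean of all tested compounds plus 3 SD, set per screening campaign, cut at about 45% in these data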
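System: GST-tagged and Flag-tagged HCV core protein residues 1-106 / Input: core106 proteins, GST 13.5 nM and Flag 17 nM / Buffer or medium: KF-containing HEPES buffer, pH 7.45, DTT, CHAPS, BSA / Probe or stimulus: Eu-anti-GST and XL665-anti-Flag labelled anti-tag antibodies / Schedule: 4 h, 22.5 °C incubation / Technique: TR-FRET 671 and 617 nm emission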
rCAG binder = r(CAG) repeat RNA binding; TO-PRO-1 dye displacement fluorescence; inhibition, % at 3 µM; 1.3% of 370,000 active;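 active = inhibition above the plate cutoff, the mean of all test compounds on that plate plus 3 SD, cut at about 35% in these data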;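 also: 0% = DMSO alone and 100% = 100 µM mitoxantrone as full dye displacement; higher means more dye released from RNA so lower well fluorescence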
TAAR1 ag conf = human TAAR1 agonism, confirmed | CHO RD-HGA16 TAAR1, Fluo-8 calcium fluorescence; scaled: DMSO 0%, maximal phenethylamine 100% | activation, % at 3 µM | shares compounds with TAAR1 ag | 82% of 2,400 active | AID 651783;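 active = activation above a cutoff set at the run's mean compound activation plus 3 SD, cut at about 39% in these data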
Ga16 nonsel ag = nonselective agonism, TAAR1 counter-screen; CHO-Ga16 parental, Fluo-8 calcium fluorescence; normalized to maximal ATP response, DMSO zero; AID 651787; activation, % at 3 µM; shares compounds with TAAR1 ag; 50% of 2,400 active;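 active = activation above the run cutoff, the mean activation over all tested wells plus 3 SD, cut at about 12% in these data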;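 also: 0% = DMSO wells and 100% = maximal ATP response on the peak over basal ratio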
TAAR1 desensitize = TAAR1 response desensitization, agonist counter-screen; shares compounds with TAAR1 ag; CHO RD-HGA16 hTAAR1, Fluo-8 calcium, beta-PEA response inhibition; inhibition, % at 3 µM; 46% of 2,400 active;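 active = inhibition above the run cutoff, the mean inhibition of all test compounds plus 3 SD, cut at about 49% in these data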;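 also: beta-PEA stimulus applied at its EC80; loss of beta-PEA calcium signal after compound pretreatment read as receptor desensitization; 0% = DMSO with beta-PEA at EC80 and 100% = DMSO alone without agonist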
Ga16 antag count = nonselective Ga16 antagonism, counter-screen | 39% of 2,400 active | AID 651952 | inhibition, % at 3 µM | shares compounds with TAAR1 ag | CHO-Ga16 ATP-induced calcium, Fluo-8 fluorescence;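 active = inhibition above the plate's mean compound inhibition plus 3 SD, computed per plate, cut at about 22% in these data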;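 also: 0% = EC80 ATP with DMSO and 100% = DMSO wells without ATP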
An asterisk follows results filed as active; x = no result given. Only some compounds are listed: those with a hit (about 3.7% of all), similar ones and a draw of the others.

SMILES	HCV NS3 hel inh	TAAR1 ag	TAAR1 antag	core dimer inh	rCAG binder	TAAR1 ag conf	Ga16 nonsel ag	TAAR1 desensitize	Ga16 antag count
Cc1ccc(Cl)cc1NS(=O)(=O)c1ccccc1	x	11.0	8.6	x	4.2	x	x	x	x
COC(=O)[C@]12CCCCC=C1N(Cc1ccco1)C(=O)[C@H](CC(=O)NCCc1ccccc1OC)C2	x	50.6*	9.1	x	6.9	31.0	2.7	25.7	20.2
Cc1ccccc1C(=O)NNC(=S)NC(=O)c1cccs1	10.7	128.0*	65.5*	-2.3	2.7	67.1*	69.5*	29.1	30.1*
COc1ccc(CCNC(=O)c2cccc([N+](=O)[O-])c2)cc1OC	x	0.8	-12.6	-1.5	-5.9	x	x	x	x
COc1ccccc1CCn1cnc(C)c1CC(C)C	x	76.2*	29.0	x	3.8	68.7*	0.0	40.5	13.2
COc1ccc(-c2cc(C3CCN(CC(O)C(F)(F)F)CC3)[nH]n2)cc1 (configuration not stated)	-9.8	44.4*	22.6	5.6	-6.7	76.7*	2.0	54.5*	-2.7
O=C(NC(=S)NNC(=O)c1ccco1)c1ccc(Br)cc1	2.2	94.3*	27.0	-5.0	4.3	92.1*	72.0*	35.9	32.3*
O=C(CSC1=NS(=O)(=O)c2cc(F)ccc2N1)NCCc1ccccc1	x	101.5*	81.3*	3.2	9.4	105.0*	0.7	94.4*	6.2
COC(=O)[C@]12C[C@H](CC(=O)N3CCSCC3)C(=O)N(Cc3cccc4ccccc34)C1=C[C@H](C(C)C)O[C@@H]2C1CC1	x	x	x	x	5.0	x	x	x	x
O=C1NC(=S)S/C1=C/c1ccc(OC(=O)c2ccco2)cc1	21.4	-1.0	23.7	-6.6	32.7	x	x	x	x
CC(C)(C)OC(=O)C1=CC[C@@H](c2ccc(Cl)c(Cl)c2)N(S(=O)(=O)c2ccc(F)cc2)[C@H]1c1cccc(F)c1	x	1.9	-15.5	x	3.2	x	x	x	x
Cc1ccc(/C=C/C(=O)OCC(=O)c2ccc3c(c2)NC(=O)CO3)o1	x	1.7	12.8	x	12.2	x	x	x	x
O=C(NCCN1C(=O)S/C(=C\c2ccc(Cl)cc2)C1=O)c1ccc(F)c(S(=O)(=O)N2CCOCC2)c1	5.0	3.5	-6.3	18.1	3.4	x	x	x	x
Cc1c(C(=O)NCc2ccc([N+](=O)[O-])cc2)sc(=O)n1Cc1ccc2c(c1)OCO2	x	104.5*	74.3*	x	3.1	106.1*	62.7*	81.1*	48.7*
O=C(Nc1ncc(S(=O)(=O)c2ccc([N+](=O)[O-])cc2)s1)c1cccc2ccccc12	-0.1	128.0*	94.5*	45.3	12.1	128.7*	87.6*	105.3*	79.2*
CC1=C(C)CC(C(=O)NCCc2ccccc2)C(C(=O)O)C1 (configuration not stated)	-0.2	81.0*	91.0*	1.3	-1.5	105.1*	3.7	83.7*	3.7
O=C(CSc1nnc(-c2ccco2)n1Cc1ccco1)c1ccc([N+](=O)[O-])cc1	x	x	x	x	14.4	x	x	x	x
N#CC1=C(N)SC(N)=C(C#N)C1c1ccnc2ccccc12	9.5	16.8	42.7	34.8	13.1	x	x	x	x
COc1ccc(Cn2ccc3ccc(-c4ccc5ccn(C(=O)c6ccccc6)c5c4)cc32)cc1	x	x	x	x	9.6	x	x	x	x
Cc1ccc(OCC(=O)Nc2ccc(NC(=O)c3ccccc3)c(C)c2)cc1	9.8	44.3*	44.4	x	-0.5	51.8*	21.2*	62.7*	19.4
NNC(=S)NCCc1ccccc1	-2.6	x	x	-4.2	0.5	x	-0.4	x	4.2
CC1(c2ccc(OC(F)F)cc2)NC(=O)N(CC(=O)c2ccc3c(c2)OCO3)C1=O (configuration not stated)	x	135.9*	95.7*	2.1	-3.2	118.5*	80.5*	101.6*	49.4*
CCOC(=O)[C@]12CCCCC/C=C\1N(CCc1ccc(Cl)cc1)C(=O)[C@H]2CC(=O)NCCCN1CCCC1=O	x	x	x	x	0.6	x	x	x	x
CCOc1ccc2nc(SCC(=O)N3c4ccccc4Sc4ccccc43)c(C#N)cc2c1	9.2	7.1	-4.8	-105.2	3.9	x	x	x	x
COc1cc(NC(=O)c2ccccc2)c(C)cc1NC(=O)CSc1nnc(-c2ccco2)n1Cc1ccco1	x	x	x	x	7.4	x	x	x	x
SMILES	HCV NS3 hel inh	TAAR1 ag	TAAR1 antag	core dimer inh	rCAG binder	TAAR1 ag conf	Ga16 nonsel ag	TAAR1 desensitize	Ga16 antag count
O=C(c1ccc(F)cc1)N1CCN(Cc2ccccc2)CC1	9.2	3.3	-15.5	-9.2	-5.2	x	x	x	x
Cc1ccc(-c2nnc(SCC(=O)NNC(=S)Nc3ccccc3)n2C2CCCCC2)cc1	x	x	x	x	31.2	x	x	x	x
CN1CCN(c2ccc(NC(=O)c3ccc([N+](=O)[O-])o3)cc2Cl)CC1	-11.5	44.8*	4.3	0.1	-2.0	54.6*	1.1	27.5	11.7
Clc1ccc(Cn2ncc3c(N4CCCCC4)ncnc32)cc1	-1.6	47.6*	51.7*	0.8	-2.4	44.8*	24.2*	37.5	24.3*
CCN1C(=O)c2cccc3c(Cl)ccc(c23)C1=O	-5.7	-1.4	-23.9	7.0	2.8	x	x	x	x
Nc1cccc(N2C(=O)c3cccc4c(N)ccc(c34)C2=O)c1	-7.7	25.0	20.4	-7.9	-254.1	x	x	x	x
Cc1cc(NS(=O)(=O)c2c(C)[nH]c(=O)[nH]c2=O)ccc1Br	14.6	73.3*	37.5	x	4.2	-0.5	3.9	5.5	7.0
CCCCCOc1ccc(Br)cc1/C(C)=N/NC1=NCCN1	-38.8	61.9*	29.9	-14.3	10.8	62.5*	11.8*	31.6	15.7
CC(C)(C)c1ccc(C(=O)NC(=S)NNC(=O)COc2ccccc2)cc1	26.5	124.2*	67.4*	9.3	8.3	123.6*	101.5*	100.2*	81.2*
O=c1oc2cc(O)ccc2cc1-c1nc2c(s1)CCc1ccccc1-2	5.9	59.2*	46.9	0.5	-45.8	176.1*	164.4*	84.2*	84.1*
COc1cccc(Cn2cc(COC(=O)N3CCOCC3)nn2)c1	x	x	x	x	3.1	x	x	x	x
COc1ccccc1CNC(=O)C[C@H]1CC[C@H]2[C@H](COc3ccc(NS(=O)(=O)c4ccc(C)cc4)cc3C(=O)N2C)O1	x	x	x	x	8.2	x	x	x	x
Cc1cc(N2C(=O)C(O)=C(C(=O)c3cc4ccccc4o3)C2c2cccs2)no1 (configuration not stated)	-1.8	-0.6	-42.3	12.8	29.7	x	x	x	x
COc1ccc(CN2C(=O)C(CC(=O)NCCc3ccccn3)CC(C(=O)N(C)C)=C2C)cc1 (configuration not stated)	x	46.4*	-5.6	x	4.0	61.8*	-0.5	11.7	4.5
